Assay outcomes: PubChem, several laboratories
LEDGF integ inh – blockers of LEDGF/p75-dependent integrase strand transfer – biochemical, TR-FRET, high throughput, primary screen; actives 0.64% (n = 370,000); TR-FRET IN-LEDGF/p75 DNA integration, Eu/Cy5; HIV-1 integrase (with human LEDGF/p75); inhibition, % at 3.7 µM;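 active = inhibition above the screen-wide mean plus 3 SD, cut at about 13% in these data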;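 note: signal is the Cy5 over europium emission ratio at 671 and 618 nm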
Casp6 inh – human caspase-6 inhibitors, primary screen, biochemical, VEID-R110 fluorescence, single point, set 2 | P55212 | purified caspase-6, Z-VEID-R110 cleavage fluorescence | inhibition, % at 12.5 µM | actives 0.53% (n = 350,000) | AID 686996, 2013;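 active = mean inhibition across replicates at least about 35%, with every replicate also reaching that limit, limit read from the data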
Target sequence (P55212 24-179 limits assumed): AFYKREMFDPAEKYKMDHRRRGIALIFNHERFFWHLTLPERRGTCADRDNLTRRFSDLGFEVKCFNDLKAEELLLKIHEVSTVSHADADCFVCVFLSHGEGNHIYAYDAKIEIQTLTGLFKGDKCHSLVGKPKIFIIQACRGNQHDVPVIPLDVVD
Target sequence (P55212 194-293 limits assumed): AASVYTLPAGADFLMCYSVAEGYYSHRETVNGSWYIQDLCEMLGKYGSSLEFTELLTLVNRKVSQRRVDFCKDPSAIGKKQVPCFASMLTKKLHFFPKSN
UHRF1 MBD2 ctr – UHRF1 methylated DNA binding inhibitors, primary screen, counter-screen for MBD2 inhibitor project, biochemical, TR-FRET, human UHRF1, single concentration | actives 0.75% (n = 370,000) | inhibition, % at 4.4 µM | E3 ubiquitin-protein ligase UHRF1 (Homo sapiens), Q96T88 | UHRF1 binding to methylated oligo | AID 687016, 2013; in the data active = inhibition above about 21%;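 note: UHRF1 SRA domain binding a hemimethylated CpG hairpin DNA probe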
NSD2 inh – NSD2 histone methyltransferase inhibitors, primary screen, biochemical, AlphaScreen, single concentration, set 2; NSD2 peptide methylation, 120 min; AID 743445, 2014; actives 0.54% (n = 310,000); Histone-lysine N-methyltransferase NSD2 (Homo sapiens), O96028; inhibition, % at 12.5 µM; in the data active = inhibition above about 50%
MBD2 DNA inh – inhibitors of MBD2 binding to methylated DNA, primary screen, biochemical, TR-FRET, DNA-binding domain, human | MBD2 binding to methylated oligonucleotide | inhibition, % at 4.4 µM | actives 0.31% (n = 370,000) | AID 686964, 2013; in the data active = inhibition above about 13%
Target sequence (Q9UBB5 whole entry, looked up, the tested form may be a part): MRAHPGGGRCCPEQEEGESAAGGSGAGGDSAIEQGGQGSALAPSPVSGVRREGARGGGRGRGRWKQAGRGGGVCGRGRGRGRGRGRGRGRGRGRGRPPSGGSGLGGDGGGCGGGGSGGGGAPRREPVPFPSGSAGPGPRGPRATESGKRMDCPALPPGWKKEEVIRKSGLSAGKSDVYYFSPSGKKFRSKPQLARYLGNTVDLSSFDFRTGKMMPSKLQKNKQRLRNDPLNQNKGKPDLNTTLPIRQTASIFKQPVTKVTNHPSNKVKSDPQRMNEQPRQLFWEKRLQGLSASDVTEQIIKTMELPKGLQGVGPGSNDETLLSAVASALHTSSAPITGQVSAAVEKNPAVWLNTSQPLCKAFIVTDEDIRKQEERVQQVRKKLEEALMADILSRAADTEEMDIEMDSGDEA
TDP2 absorb – human TDP2 enzyme inhibitors, primary screen, biochemical, epi absorbance, recombinant enzyme. Tyrosyl-DNA phosphodiesterase 2 (Homo sapiens), O95551. T5PNP hydrolysis, p-nitrophenol absorbance 415 nm. inhibition, % at 12.8 µM. actives 0.34% (n = 370,000). AID 720702, 2013;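 active = inhibition above the mean of all tested compounds plus 3 SD, set per campaign, cut at about 25% in these data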
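Incubation: 2 h at 37 °C; Test system: recombinant human TDP2; Quantity: enzyme 120 nM; Read-out basis: percent inhibition; Medium: 50 mM Tris-HCl pH 7.5 with Mg2+, KCl, DTT, BSA; Repeats: single replicate; Compound: 12.8 µM single point, 1% DMSO; Signal: epi absorbance; Reagent: 5 mM T5PNP chromogenic substrate; Benchmarks: no-enzyme high, DMSO-plus-enzyme low.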
TDP2 confirm – human TDP2 enzyme inhibitors, retest, confirmation, biochemical, epi absorbance, recombinant enzyme; shares compounds with TDP2 absorb; absorbance read-out; inhibition, % at 12.8 µM; actives 22% (n = 1,100); in the data active = inhibition above about 25%
IN multimer up – HIV-1 IN multimer formation enhancers, counter-screen for LEDGF/p75 integration inhibitor project, biochemical, TR-FRET | shares compounds with LEDGF integ inh | TR-FRET HIV-1 integrase multimerization | activation, % at 7.7 µM | actives 17% (n = 2,000) | AID 1053131, 2014; in the data active = activation above about 8.9%
TR-FRET interf – TR-FRET optical interference artefacts, confirmation, artefact control for LEDGF/p75-dependent integration inhibitor project, biochemical, HIV-1 IN multimerization | shares compounds with LEDGF integ inh | TR-FRET optical interference counterscreen | inhibition, % at 7.7 µM | 2,000 tested, under 10 active;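 active = inhibition above the mean over all tested compounds plus 3 SD, which no compound reached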
IN-LEDGF confirm – inhibitors of HIV-1 IN-LEDGF/p75 DNA integration, confirmation, biochemical, TR-FRET | shares compounds with LEDGF integ inh | TR-FRET LEDGF/p75-dependent HIV-1 integration | inhibition, % at 3.7 µM | actives 36% (n = 2,000); in the data active = inhibition above about 14%
Alpha artifact – AlphaScreen signal interference with preloaded methylated product, dose response, artefact control for NSD2 inhibitor project, biochemical, cherry-picked samples | shares compounds with NSD2 inh | AID 1053174, 2014 | AlphaScreen artifact counterscreen, preloaded methylated H4 peptide | actives 9.4% (n = 1,500) | AC35, µM (doses to about 10 µM); call rule not given here
A number is an active result; 0 = inactive; - = no result given. An excerpt weighted towards active compounds, which were near 1.8% of everything screened.

SMILES	LEDGF integ inh	Casp6 inh	UHRF1 MBD2 ctr	NSD2 inh	MBD2 DNA inh	TDP2 absorb	TDP2 confirm	IN multimer up	TR-FRET interf	IN-LEDGF confirm	Alpha artifact
O=C1C(O)=C(O)C(=O)c2ccccc21	16	0	0	-	0	57	72	0	0	41	-
CC1(C)Cc2ccccc2C2=NNC(=O)C2=N1	0	0	0	106	0	28	34	-	-	-	0
C[C@@H]1CN([C@H](C)CO)C(=O)c2cc(NC(=O)Cn3cnnn3)ccc2O[C@@H]1CN(C)S(=O)(=O)c1ccccc1	-	0	-	-	-	-	-	-	-	-	-
COCC(=O)Nc1ccc2c(c1)C(=O)N(C)C[C@@H](OC)[C@H](C)CN(Cc1ccccc1C(=O)O)[C@H](C)CO2	-	0	-	-	-	-	-	-	-	-	-
C[C@H](CO)N1C[C@H](C)[C@H](CN(C)S(=O)(=O)c2ccccc2)OCCCC[C@H](C)Oc2ccc(NC(=O)Nc3ccccc3)cc2C1=O	-	0	-	-	-	-	-	-	-	-	-
Cc1ccc(NC2=CC(=O)C(=O)c3ccccc32)cc1	23	-	0	65	0	70	39	9.0	0	40	0
COc1cc(/C=N/Nc2nncn2N)ccc1OCc1c(C)no[n+]1[O-]	59	0	0	-	0	68	0	0	0	0	-
Nc1c2c(=O)[nH]c(O)cc2nn1-c1ccccc1	16	40	0	100	0	89	77	0	0	0	0
COc1ccc(S(=O)(=O)Nc2cc(SCC(=O)O)c(O)c3ccccc23)cc1	21	93	0	121	0	43	50	0	0	33	0
O=C(C1CCCC1)N1CC(=O)N2[C@H](CO)[C@H](c3ccc(C#CCc4ccccc4)cc3)[C@H]2C1	-	0	-	-	-	-	-	-	-	-	-
CC1=CC(C)(C)NC(=S)N1c1ccc(C)c(C)c1	0	0	0	0	0	0	-	-	-	-	-
C[C@@H]1CN([C@H](C)CO)C(=O)Cc2cc(NC(=O)c3ccncc3)ccc2O[C@H]1CN(C)S(=O)(=O)c1ccccc1	-	0	-	-	-	-	-	-	-	-	-
O=c1[nH]c(-[n+]2ccccc2)c(/C=N/NC([S-])=Nc2ccccc2)s1	0	0	0	0	0	0	-	-	-	-	-
CCN(CC)CCCNc1ccc2ncn3c4ccc(O)cc4c(=O)c1c23	36	0	0	64	0	87	28	20	0	14	0
CC(=O)Nc1cccc(-c2ccnc3c2CC(C)(C(=O)NC(C)C)O3)c1 (stereo not drawn)	0	0	0	0	0	0	-	-	-	-	-
C[C@@H]1CN([C@@H](C)CO)C(=O)c2cc(C#CC3CCCCC3)cnc2O[C@H]1CN(C)Cc1cccnc1	-	0	-	-	-	-	-	-	-	-	-
Cc1oc2c(c1C(=O)c1ccccc1)C(=O)C(=O)c1ccccc1-2	0	-	0	50	0	38	55	-	-	-	0
O=C(NC1(O)C(=O)c2ccccc2C1=O)c1ccccc1	0	-	0	110	0	54	84	-	-	-	0
CC1=NN(c2ccccc2)C(=O)C1C=Nc1ccc(N(C)C)cc1 (stereo not drawn)	60	0	32	0	0	32	0	0	0	0	-
CCN1C[C@@H]2[C@@H]3C(=O)N(Cc4ccccc4)C(=O)[C@@H]3[C@](CC)(C(=O)OC)N2C1=NCc1ccccc1	0	0	0	-	0	0	-	-	-	-	-
CCc1ccc(S(=O)(=O)/N=C2\C=C(Nc3cccc(C(=O)O)c3)C(=O)c3ccccc32)cc1	47	100	0	132	0	69	74	0	0	74	9.3µM
CCOC(=O)C1=C(C)OC2(O)c3ccccc3C(=O)C12O (stereo not drawn)	0	0	0	107	0	70	81	-	-	-	0
NC1=C(Br)C(=O)c2ncccc2C1=O	29	100	0	101	0	62	65	0	0	73	0
CCc1nnc(N/N=C/c2cccs2)n1N	44	-	0	0	0	69	0	0	0	0	-
COC(=O)CCc1c(C)c(C(=O)c2ccc(F)cc2)c2ccccn12	0	0	0	0	0	0	-	-	-	-	-
SMILES	LEDGF integ inh	Casp6 inh	UHRF1 MBD2 ctr	NSD2 inh	MBD2 DNA inh	TDP2 absorb	TDP2 confirm	IN multimer up	TR-FRET interf	IN-LEDGF confirm	Alpha artifact
O=C(NC1(O)C(=O)c2ccccc2C1=O)c1c(Cl)cccc1Cl	0	39	0	111	0	71	79	-	-	-	0
Cc1[nH]n(-c2ccccc2)c(=O)c1C(C[N+](=O)[O-])c1ccc(Br)cc1 (stereo not drawn)	0	-	0	0	0	0	-	-	-	-	-
COc1ccc(NC(=O)Nc2ccc3c(c2)C(=O)N([C@@H](C)CO)C[C@H](C)[C@@H](CN(C)S(=O)(=O)c2cccs2)O3)cc1	-	0	-	-	-	-	-	-	-	-	-
Cc1[nH][nH]c(=O)c1C(c1ccc(-c2ccccc2C(=O)O)o1)c1c(C)[nH][nH]c1=O	0	-	0	78	0	45	39	-	-	-	0
Cc1[nH]c2ccccc2c1/C=N/Nc1nncn1N	74	0	0	0	0	74	0	0	0	0	-
C[C@H](CO)N1C[C@H](C)[C@@H](CN(C)S(=O)(=O)c2ccccc2)Oc2c(NC(=O)C3CCOCC3)cccc2C1=O	-	0	-	-	-	-	-	-	-	-	-
O=C(/C=C/c1ccco1)Nc1cccc(C(=O)Nc2ccccc2C(=O)O)c1	19	60	37	76	0	28	0	0	0	0	0
Cc1noc(C)c1S(=O)(=O)Nc1ccc2c(c1)C(=O)N([C@H](C)CO)C[C@H](C)[C@@H](CN(C)Cc1ccc(-c3ccccc3)cc1)O2	-	0	-	-	-	-	-	-	-	-	-
CC(=O)N(C1=C(N2CCOCC2)C(=O)c2ccccc2C1=O)c1ccc(C(=O)O)cc1	17	70	0	0	0	40	0	0	0	17	-
Cc1ccc(S(=O)(=O)N2CCN(C(=O)c3cccc(-n4cccc4)c3)CC2)cc1	0	0	0	0	0	0	-	-	-	-	-
